Drawing on ChEMBL document CHEMBL2086326, “Biological activity evaluation and structure-activity relationships analysis of ferulic acid and caffeic acid derivatives for anticancer” (Bioorg Med Chem Lett, 2012), this text covers IC50 for 6 compounds.

What all share (assay type): functional, cell-based
In one assay the test system is A549. As to the kind of experiment: Cytotoxicity against human A549 cells after 72 hrs by alamar blue assay. The conditions noted are these: A549, 72 h. Summed up: (§1)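 Cells seeded at 800–1000 per well (20–25 cells/µL) and left overnight to attach. Compounds were diluted serially from 10 mM DMSO stocks and tested at 8 final concentrations, 50 to 0.39 µM, in triplicate for 72 h. Vehicle control was 0.5% DMSO. Alamar blue was added to 10% final and fluorescence read after 4 h (ex 530, em 560 nm). Viability was expressed as percent of vehicle, and IC50 taken as 50% kill versus control.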

The test system of the next assay is NCI-H157. As to the kind of experiment: Cytotoxicity against human NCI-H157 cells after 72 hrs by alamar blue assay. The conditions noted are these: NCI-H157, 72 h. The gist of the method:
as §1
(Resazurin is reduced to fluorescent resorufin, in cell work by metabolically active cells.)

The test system of another assay is NCI-H460. As to the kind of experiment: Cytotoxicity against human H460 cells after 72 hrs by alamar blue assay. The note with it: NCI-H460, 72 h. Summed up:
as §1

The subject of the next assay is NCI-H1792. As to the kind of experiment: Cytotoxicity against human NCI-H1792 cells after 72 hrs by alamar blue assay. The conditions noted are these: NCI-H1792, 72 h. Summed up:
as §1

Assay [1] in a line: Cytotoxicity against human H266 cells after 72 hrs by alamar blue assay. The conditions noted are these: H266, 72 h. Summed up: as §1
For the next assay, the system named is HOP-62. As to the kind of experiment: Cytotoxicity against human HOP62 cells after 72 hrs by alamar blue assay. The conditions noted are these: HOP-62, 72 h. The gist of the method: as §1
Another assay deals with NCI-H1299. The experiment in a line: Cytotoxicity against human NCI-H1299 cells after 72 hrs by alamar blue assay. The note with it: NCI-H1299, 72 h. Summed up:
as §1

Assay [2] is described as follows: Cytotoxicity against human 292G cells after 72 hrs by alamar blue assay. The gist of the method:
as §1

The subject of another assay is Calu-1. The experiment in a line: Cytotoxicity against human Calu1 cells after 72 hrs by alamar blue assay. The note with it: Calu-1, 72 h. The gist of the method: as §1
For another assay, the system named is LOX IMVI. As to the kind of experiment: Cytotoxicity against human LOXIMVI cells after 72 hrs by alamar blue assay. Summed up: as §1
A further assay concerns M14. The experiment in a line: Cytotoxicity against human M14 cells after 72 hrs by alamar blue assay. The conditions noted are these: M14, 72 h. The gist of the method:
as §1

The subject of another assay is HeLa. The experiment in a line: Cytotoxicity against human HeLa cells after 72 hrs by alamar blue assay. The gist of the method:
as §1

Assay [3] in a line: Cytotoxicity against human M4E cells after 72 hrs by alamar blue assay. Summed up: as §1
The nature of assay [4]: Cytotoxicity against human SKBR cells after 72 hrs by alamar blue assay. The gist of the method:
as §1

SMILES strings stand for the structures. pIC50: −log10 of the molar value.

With `CCCOC(=O)/C=C/c1ccc(O)c(OC)c1`, the pIC50 was 4.81 in the assay on A549; 4.82 in the assay on NCI-H157; 4.60 with NCI-H460; 4.47 in the assay on NCI-H1792; 4.69 in [1]; 4.65 with HOP-62. The pIC50 in the assay on NCI-H1299 was 4.39; in [2], 4.44; in the assay with Calu-1, 4.31; in the assay on LOX IMVI, 4.82; with M14, 4.55; with HeLa, 5.25. Further, the pIC50 is 4.73 in assay [3] and 4.61 in assay [4].
Turning to `COc1cc(/C=C/C(=O)OCCCCCCO[N+](=O)[O-])ccc1O`, the pIC50 is 4.43 in the assay with A549; 4.49 in the assay with NCI-H157; < 4.30 in the assay on NCI-H460; 4.31 in the assay on NCI-H1792; < 4.30 in assay [1]; < 4.30 in the assay on HOP-62. For the same compound, the pIC50 with NCI-H1299 is < 4.30; in assay [2] it was < 4.30; in the assay on Calu-1, < 4.30; with LOX IMVI, < 4.30; in the assay with M14, < 4.30; in the assay with HeLa, 4.79. The results for the pIC50 in [3] and in assay [4] were < 4.30 and 4.82, respectively.
Consider `COc1cc(/C=C/C(=O)OCc2c(-c3ccccc3)no[n+]2[O-])ccc1O`, for which the pIC50 in the assay with A549 is 5.69; in the assay with NCI-H157 it was 5.34; in the assay with NCI-H460 it was 5.15; with NCI-H1792, 4.95; in assay [1], 4.87; with HOP-62, 5.06. In addition, the pIC50 is 4.89 with NCI-H1299; 4.78 in assay [2]; 4.64 in the assay with Calu-1; 4.86 with LOX IMVI; 4.85 with M14; 5.11 in the assay with HeLa. The pIC50 was 5.47 in assay [3] and 5.30 in [4].
For `COc1cc(/C=C/C(=O)OCC(C)C)ccc1O`, the pIC50 in the assay on A549 was 4.46; with NCI-H157, 4.55; in the assay on NCI-H460, < 4.30; in the assay on NCI-H1792, < 4.30; in assay [1] it was 4.45; with HOP-62, < 4.30. Also, the pIC50 in the assay with NCI-H1299 is 4.42; in [2], < 4.30; in the assay on Calu-1, < 4.30; in the assay on LOX IMVI, < 4.30; with M14, < 4.30; in the assay on HeLa, 4.54. Also, the negative-log IC50 (pIC50) in assay [3] is < 4.30; in [4], 4.35.
In the case of `CC(C)COC(=O)/C=C/c1ccc(O)c(O)c1`, the pIC50 in the assay on A549 was 4.87; in the assay on NCI-H157, 5.07; with NCI-H460 it was 4.80; in the assay on NCI-H1792, < 4.30; in [1], < 4.30; in the assay on HOP-62, < 4.30. For the same compound, the negative-log IC50 (pIC50) with NCI-H1299 was 4.42; in assay [2], 4.43; in the assay with Calu-1, < 4.30; with LOX IMVI, < 4.30; in the assay on M14 it was < 4.30; with HeLa it was 5.33. Also, the pIC50 was 4.43 in assay [3] and 4.79 in assay [4].
On to `COc1cc(/C=C/C(=O)OCCCCCCO[N+](=O)[O-])ccc1OCCCCCCO[N+](=O)[O-]`, for which the pIC50 (with A549; with NCI-H157; in the assay with NCI-H460; with NCI-H1792; in assay [1]; in the assay with HOP-62) was < 4.30 in each case. For the same compound, the pIC50 with NCI-H1299 was < 4.30; in assay [2], < 4.30; with Calu-1, 4.56; in the assay on LOX IMVI, < 4.30; in the assay on M14 it was < 4.30; in the assay on HeLa it was < 4.30. The pIC50 in assay [3] and in assay [4] was < 4.30 throughout.

Broadly, the pIC50 is the IC50 on a negative log10 scale, so that one unit is a factor of ten. A low value points to a high IC50.
